An excerpt weighted towards active compounds, which were near 2.3% of everything screened.
OXTR potentiator: human OXTR potentiators, primary screen, fluorescence, CHO-OTR cells, Fluo-8 calcium; Oxytocin receptor (Homo sapiens), P30559; Fluo-8 calcium fluorescence, potentiator mode; 0% = oxytocin EC15, 100% = EC100; activation, % at 3 µM; 320,000 tested, 0.061% active;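 active = activation above that plate's cutoff, the mean activation of tested compounds plus 3 SD, cut at about 6.6% in these data, passing the limit was not always enough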
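Assay system: CHO cell line stably expressing human OTR | Also added: Oxytocin at about EC15, sub-maximal agonist stimulus | Times: Compound 6 min at room temperature before oxytocin, 100 s read | Measured by: Fluo-8 intracellular calcium fluorescence, ex 470-495, em 515-575 nm | Controls: EC15 oxytocin alone as 0%, 75 nM oxytocin as 100%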
OXTR agonist: human OXTR agonists, primary screen, fluorescence, CHO-OTR cells, Fluo-8 calcium. AID 2435, 2010. activation, % at 3 µM. Fluo-8 calcium fluorescence; normalized: DMSO 0%, oxytocin 100%. 320,000 tested, 0.32% active;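 active = activation above the mean of all tested compounds plus 3 SD, cutoff set per screening run, cut at about 20% in these data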;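 note: peak over basal fluorescence ratio from a 100 s FLIPR kinetic read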
TAAR1 antag: human TAAR1 antagonists, primary screen, Fluo-8 calcium fluorescence, CHO RD-HGA16 cells | inhibition, % at 3 µM | 360,000 tested, 1.5% active | antagonist;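 active = inhibition above a per-plate cutoff, the mean inhibition of test compounds on that plate plus 3 SD, cut at about 49% in these data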
Target sequence (Q96RJ0 whole entry, looked up): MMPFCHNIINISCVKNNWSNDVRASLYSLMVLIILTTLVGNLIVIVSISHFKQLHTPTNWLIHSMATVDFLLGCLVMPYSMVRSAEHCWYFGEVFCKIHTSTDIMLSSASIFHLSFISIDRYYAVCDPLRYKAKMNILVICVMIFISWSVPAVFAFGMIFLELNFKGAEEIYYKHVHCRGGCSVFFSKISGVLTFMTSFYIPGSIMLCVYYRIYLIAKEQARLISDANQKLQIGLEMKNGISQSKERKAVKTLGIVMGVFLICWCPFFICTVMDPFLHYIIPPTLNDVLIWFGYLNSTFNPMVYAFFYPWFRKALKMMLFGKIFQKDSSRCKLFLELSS
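System: RD-HGA16 CHO cells with stable hTAAR1 and Gα16 | Probe or stimulus: EC80 β-phenethylamine stimulus | Dosing: 3 µM, single point | Times: Dye loading 75 min at 37 °C, then 30 min room temperature | Measured by: Fluo-8 calcium-sensitive fluorescence | Read-out basis: % inhibition of agonist calcium response | Replicates: n of 1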
V1R ag counter: agonists of human V1a receptor, primary screen, counter-screen for OXTR agonist project, fluorescence, CHO-V1R cells | Vasopressin V1a receptor (Homo sapiens), P37288 | Fluo-8 calcium fluorescence, agonist mode; 0% DMSO, 100% 3 nM vasopressin | 320,000 tested, 0.25% active | AID 2797, 2010 | activation, % at 3 µM;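 active = activation above the mean activation of all tested compounds plus 3 SD, per screening run, cut at about 20% in these data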;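 note: signal is peak over basal fluorescence ratio across a 100 second FLIPR read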
Target sequence (P37288 whole entry, looked up): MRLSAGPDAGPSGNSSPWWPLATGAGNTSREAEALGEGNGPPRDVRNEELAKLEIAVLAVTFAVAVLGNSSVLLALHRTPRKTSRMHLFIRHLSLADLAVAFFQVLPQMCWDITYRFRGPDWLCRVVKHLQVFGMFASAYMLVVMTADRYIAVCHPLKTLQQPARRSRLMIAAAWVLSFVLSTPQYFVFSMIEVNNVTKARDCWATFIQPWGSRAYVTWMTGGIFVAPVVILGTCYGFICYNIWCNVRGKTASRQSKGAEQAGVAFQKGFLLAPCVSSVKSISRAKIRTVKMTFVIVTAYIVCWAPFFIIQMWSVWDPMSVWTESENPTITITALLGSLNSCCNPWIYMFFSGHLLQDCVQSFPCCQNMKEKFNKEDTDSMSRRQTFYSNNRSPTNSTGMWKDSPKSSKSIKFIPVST
TAAR1 ag: human TAAR1 agonists, primary screen, Fluo-8 calcium fluorescence, CHO RD-HGA16 cells; Trace amine-associated receptor 1 (Homo sapiens), Q96RJ0; vehicle wells 0%, saturating PEA agonist 100%; activation, % at 3 µM; 360,000 tested, 0.99% active;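 active = activation above the mean activation of all test compounds in the run plus 3 SD, cut at about 38% in these data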
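Signal – calcium-sensitive Fluo-8 signal, excitation 470-495, emission 515-575 nm · System – RD-HGA16 (CHO) cells co-expressing Gα16 and hTAAR1 · Incubation – 17-24 h seeding, 75 min 37 °C dye, 30 min RT · Compound dosing – 3 µM single concentration · Repeats – no replicates (n 1)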
nonsel antag count: nonselective antagonists in TAAR1 counter-screen cells, counter-screen for hTAAR1 antagonist project, cell-based, fluorescence, calcium. shares compounds with TAAR1 antag. counterscreen cell line, antagonist mode. inhibition, % at 3 µM. 2,400 tested, 77% active; in the data active = inhibition above about 22%;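 note: CHO-Ga16 host cells stimulated with ATP at an EC80 level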
TAAR1 ant conf: human TAAR1 antagonists, retest of hits, confirmation, cell-based, fluorescence; inhibition, % at 3 µM; AID 651785, 2012; shares compounds with TAAR1 antag; 2,400 tested, 40% active; TAAR1-expressing cells, fluorescence antagonist read-out; in the data active = inhibition above about 49%;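 note: CHO-Ga16 host cells challenged with agonist PEA near its EC80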
Ga16 ag counter: calcium activation in Ga16-expressing cells, counter-screen for TAAR1 antagonist project, cell-based, fluorescence. shares compounds with TAAR1 antag. agonist counterscreen. activation, % at 3 µM. 2,400 tested, 18% active; in the data active = activation above about 12%
TAAR1 ag counter: TAAR1 activation by candidate antagonists – cell-based, fluorescence, counter-screen for TAAR1 antagonist project; hTAAR1 cell line, agonist mode; shares compounds with TAAR1 antag; 2,400 tested, 2% active; activation, % at 3 µM; in the data active = activation above about 37%;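 note: CHO cells stably expressing TAAR1 with calcium dye readout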
Large screens that a line does not name were inactive (follow-up assays come after a bar, where shown).

CCc1ccc(O)c(N=Cc2cccc(C)c2O)c1	none
COc1ccc(C(=O)Nc2cccc(NC(=O)c3ccc(OC)c(OC)c3)n2)cc1OC	TAAR1 antag 62.1 | nonsel antag count 35.3 | TAAR1 ant conf 54.8 | Ga16 ag counter inactive | TAAR1 ag counter inactive
COc1ccc(-n2c(SCC(=O)N3CCC(C(=O)O)CC3)nc3ccccc3c2=O)cc1OC	none
COC(=O)C(Nc1ccccc1Cl)(c1cc(C)c(O)c(C)c1)C(F)(F)F (centres undefined)	TAAR1 antag 83 | nonsel antag count inactive | TAAR1 ant conf inactive | Ga16 ag counter inactive | TAAR1 ag counter inactive
C/C=C(/C)C(=O)O[C@@H]1c2c(ccc3ccc(=O)oc23)OC(C)(C)[C@@H]1OC(C)=O	none
Cn1nc(C(=O)Nc2ccc(S(=O)(=O)N3CCCCC3)cc2)c2ccccc2c1=O	TAAR1 antag 96 | nonsel antag count inactive | TAAR1 ant conf inactive | Ga16 ag counter inactive | TAAR1 ag counter inactive
O=C(Nc1ccc(Cl)c(S(=O)(=O)N2CCOCC2)c1)c1ccc(Cl)nc1	TAAR1 antag 67 (no result: OXTR potentiator, OXTR agonist, V1R ag counter) | nonsel antag count 32 | TAAR1 ant conf 52 | Ga16 ag counter 12 | TAAR1 ag counter inactive
COc1ccccc1NS(=O)(=O)c1cccc(NC(=O)Nc2ccccc2)c1	TAAR1 antag 98 | nonsel antag count 60 | TAAR1 ant conf 94 | Ga16 ag counter 15 | TAAR1 ag counter 50
Cc1noc(C)c1S(=O)(=O)N(C)C[C@H]1OCc2cn(nn2)CCCC(=O)N([C@H](C)CO)C[C@@H]1C	none (no result: OXTR potentiator, OXTR agonist, V1R ag counter)
COC(=O)C1=C(C)N(Cc2cccc(C(F)(F)F)c2)C(=NCc2ccc(OC)cc2)NC1c1ccc(Cl)cc1 (centres undefined)	none (no result: OXTR potentiator, OXTR agonist, V1R ag counter)
O=C(Nc1ccccc1)N(CCc1nc2ccccc2[nH]1)C1CCCC1	none
NC1(N2SC(S)=C3CCCC=C32)CCCCC1	none (no result: OXTR potentiator, OXTR agonist, V1R ag counter)
Cc1ccccc1C1c2[nH]c3ccccc3c2C[C@H]2C(=O)N(c3ccccc3C(=O)NCCCN3CCOCC3)C(=O)N12 (some centres undefined)	TAAR1 antag 60 | nonsel antag count 29 | TAAR1 ant conf inactive | Ga16 ag counter inactive | TAAR1 ag counter inactive
CCOC(=O)C1=C(Nc2ccc(Br)cc2)C(=O)N(CC)C1	none (no result: OXTR potentiator, OXTR agonist, V1R ag counter)
O=C(C[C@@H]1C/C=C/CC[C@@H](Cc2ccc(F)cc2)C(=O)OCCNC1=O)N[C@H](CO)Cc1ccccc1	none
CSc1ccccc1NC(=O)c1cc(-c2cccs2)on1	TAAR1 antag 55 | nonsel antag count inactive | TAAR1 ant conf inactive | Ga16 ag counter inactive | TAAR1 ag counter inactive
O=C(NCCCN1CCOCC1)c1ccccc1N1C(=O)[C@@H]2Cc3c([nH]c4ccccc34)C(c3ccccc3)N2C1=O (some centres undefined)	none (no result: OXTR potentiator, OXTR agonist, V1R ag counter)
CCc1nc2ccc(C(=O)Nc3cccc(OCC(=O)N(C)C)c3)cn2c1N(C)C(=O)c1cccc(OC)c1	none (no result: OXTR potentiator, OXTR agonist, V1R ag counter)
O=C(NC1CC1)c1ccc2nc([C@H]3C[C@H](O)[C@@H](CO)O3)[nH]c2c1	none (no result: OXTR potentiator, OXTR agonist, V1R ag counter)
CC1CCc2cc(F)ccc2N1C(=O)CSc1nnc2c(n1)[nH]c1ccccc12 (centres undefined)	TAAR1 antag 56 | nonsel antag count 34 | TAAR1 ant conf 58 | Ga16 ag counter inactive | TAAR1 ag counter inactive
O=C1c2ccccc2C(c2nnnn2Cc2ccccc2)N1CCc1ccccc1F (centres undefined)	TAAR1 antag 68 (no result: OXTR potentiator, OXTR agonist, V1R ag counter) | nonsel antag count 29 | TAAR1 ant conf 51 | Ga16 ag counter inactive | TAAR1 ag counter inactive
CCOCCCNC(=O)C(NC(=O)c1ccccc1O)c1ccc(Cl)cc1 (centres undefined)	none (no result: TAAR1 antag, TAAR1 ag)
Cc1c(N=C2N=C(NC(=O)c3cccs3)c3ccccc32)c(=O)n(-c2ccccc2)n1C	TAAR1 antag 58.9 | nonsel antag count 41.9 | TAAR1 ant conf 49.2 | Ga16 ag counter 17.9 | TAAR1 ag counter inactive
Cc1ccc(OCC(=O)NNc2c3ccccc3nc3ccccc23)cc1	TAAR1 antag 70 | nonsel antag count 33 | TAAR1 ant conf 49 | Ga16 ag counter inactive | TAAR1 ag counter inactive
O=C(NCc1cccc(F)c1)c1cccc2c1C(=O)c1ccc(N3CCC(Cc4ccccc4)CC3)cc1S2(=O)=O	none (no result: TAAR1 antag, TAAR1 ag)
O=C(Nc1ccccc1N1CCOCC1)c1cc(-c2ccco2)nc2ccccc12	TAAR1 antag 61.7 | nonsel antag count 29.3 | TAAR1 ant conf 48.9 | Ga16 ag counter inactive | TAAR1 ag counter inactive
COC(=O)c1cccc(NC(=O)Nc2ccc(Cl)c(Cl)c2)c1	none
O=C(CSC1CCc2ccccc21)NN=Cc1ccco1 (centres undefined)	none (no result: OXTR potentiator, OXTR agonist, V1R ag counter)
O=C(Nc1ccc(Cl)c(S(=O)(=O)N2CCOCC2)c1)c1ccc2c(c1)OCO2	TAAR1 antag 66 | nonsel antag count 32 | TAAR1 ant conf inactive | Ga16 ag counter 15 | TAAR1 ag counter inactive
O=C(/C=C/c1ccc2c(c1)OCO2)Nc1cccnc1	none
Nc1ncnc(Nc2ccccn2)c1[N+](=O)[O-]	none
Cc1cccc(N2CCN(C(=O)c3nn(C)c4c3CS(=O)(=O)c3ccccc3-4)CC2C)c1 (centres undefined)	TAAR1 antag 53 | nonsel antag count 31 | TAAR1 ant conf inactive | Ga16 ag counter inactive | TAAR1 ag counter inactive
COc1ccc(C2=NOC(Cn3nc(C(=O)NCc4ccccc4OC)cc3-c3ccccc3)C2)cc1 (centres undefined)	TAAR1 antag 68 | nonsel antag count 33 | TAAR1 ant conf 53 | Ga16 ag counter inactive | TAAR1 ag counter inactive
CC(=O)Oc1ccc(CN2C(=O)C(CCc3ccccc3)ON=C2c2cnccn2)cc1 (centres undefined)	none (no result: OXTR potentiator, OXTR agonist, V1R ag counter)
Cn1c(=O)cc2c3c(c(N4CCCCC4)ccc31)C(=O)c1ccccc1-2	none
COc1ccc(NC(=O)c2cccc(N3C(=O)C4C5C=CC(C6CC56)C4C3=O)c2)cc1 (centres undefined)	TAAR1 antag 63 | nonsel antag count 35 | TAAR1 ant conf 54 | Ga16 ag counter 13 | TAAR1 ag counter inactive
CCOc1cccc(CNCCO)c1OCc1ccc(Cl)cc1Cl	none
Cc1cccc(NC2=C(NCCO)C(=O)c3ccccc3C2=O)c1	none

Source: PubChem BioAssay
